Activity calls are given as the source filed them.
Tests used:
[1] = target: T1, Cannabinoid receptor 2 (Homo sapiens, UniProt P34972); experiment: Displacement of [3H]-CP55,940 from human CB2R expressed in CHO-K1 cell membranes incubated for 2 hrs by liquid scintillation spectrophotometry relative to CP55,940; conditions: Membrane
Procedure, shortened: (§1)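 Membranes from CHO-K1 cells stably expressing hCB1R or hCB2R (50 μg protein) incubated with 1 nM [3H]CP55,940 and compound (0.10 nM–10 μM) in Tris binding buffer with 0.1% BSA, pH 7.4, for 120 min at 37 °C. Bound ligand filtered on GF/B and counted by liquid scintillation. Nonspecific binding defined with 1 μM unlabelled CP55,940; three-parameter fit; n = 3 in duplicate.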

[2] = target: T1, Cannabinoid receptor 2; experiment: Agonist activity at human CB2 receptor expressed in CHO-K1 cells assessed as inhibition of froskolin-stimulated cAMP accumulation incubated for 90 mins by HitHunter chemiluminescence based assay; type: functional, cell-based
Procedure, shortened: (§2)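 HitHunter assay in DiscoveRx CHO-K1 hCB2R cells, seeded overnight in Opti-MEM with 1% FBS, then put in assay buffer. Cells cotreated at 37 °C for 90 min with 10 μM forskolin and ligand (0.10 nM–10 μM). cAMP antibody/detection solutions added for 60 min at room temperature, then solution A for 180 min, then chemiluminescence read.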

[3] = target: T2, Cannabinoid receptor 1 (Homo sapiens, UniProt P21554); experiment: Displacement of [3H]-CP55,940 from human CB1R expressed in CHO-K1 cell membranes assessed as inhibition constant incubated for 2 hrs by liquid scintillation spectrometry analysis; design: species or system Membrane
[4] = target: T1, Cannabinoid receptor 2; experiment: Agonist activity at human CB2 receptor expressed in CHO-K1 cells assessed as enhancement of beta arrestin-2 recruitment incubated for 90 mins by […] chemiluminescence based assay; type: functional, cell-based
Procedure, shortened: (§3)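 PathHunter beta-arrestin2 recruitment in DiscoveRx CHO-K1 cells stably expressing hCB2R, seeded overnight in Opti-MEM with 1% FBS at 37 °C. Ligands (0.10 nM–10 μM) added for 90 min at 37 °C, then detection solution 60 min at room temperature and chemiluminescence read.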

[5] = target: T2, Cannabinoid receptor 1; experiment: Displacement of [3H]-CP55,940 from human CB1R expressed in CHO-K1 cell membranes incubated for 2 hrs by liquid scintillation spectrometry relative to CP55,940; conditions: Membrane; procedure, shortened: as §1
[6] = target: T1, Cannabinoid receptor 2; experiment: Agonist activity at human CB2 receptor expressed in CHO-K1 cells assessed as inhibition of froskolin-stimulated cAMP accumulation at 10 uM incubated for 90 mins by HitHunter chemiluminescence based assay relative to CP55,940; type: functional, cell-based
Procedure, shortened: as §2, with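 “read. Response given as % CP55,940; three-parameter fit; n = 6 in triplicate.” for “read.”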

[7] = target: T1, Cannabinoid receptor 2; experiment: Agonist activity at human CB2 receptor expressed in CHO-K1 cells assessed as enhancement of beta arrestin-2 recruitment at 10 uM incubated for 90 mins by HitHunter chemiluminescence based assay relative to CP55,940; type: functional, cell-based
Procedure, shortened: as §3, with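 “read. Data expressed as % CP55,940 response and fitted by three-parameter nonlinear regression; n = 6 independent experiments in triplicate.” for “read.”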

[8] = target: T1, Cannabinoid receptor 2; experiment: Displacement of [3H]-CP55,940 from human CB2R expressed in CHO-K1 cell membranes assessed as inhibition constant incubated for 2 hrs by liquid scintillation spectrometry; design: species or system Membrane
[9] = system: Mus musculus; experiment: Antinociceptive activity against oxaliplatin-induced neuropathic pain in CD-1 albino mouse assessed as decrease in neuropathic pain at 20 mg/kg, po measured after 15 to 60 mins by cold plate assay; type: functional; design: scale not given: the % may be the effect or the level left; conditions: time 15-60 min
Procedure, shortened: (§4)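 Male CD-1 mice (22–25 g) given oxaliplatin 2.4 mg/kg i.p. in 5% glucose on days 1–2, 5–9 and 12–14. On day 15 compound given orally at 1, 5 or 20 mg/kg in 1% carboxymethylcellulose. Cold plate held at 4 °C; latency to paw licking or lifting recorded (cut-off 60 s) at 15, 30, 45, 60 and 75 min. 16 mice per group over 2 experimental sets.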

[10] = system: BV-2; experiment: Antiinflammatory activity in LPS-induced mouse microglial BV-2 cells assessed as increase in IL-10 release at 1 uM preincubated for 1 hr followed by LPS-stimulation and measured after 4 hrs by ELISA; type: functional, cell-based; conditions: time 5.0 hrs
Procedure, shortened: (§5)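 Murine BV2 microglia given 1 μM compound 1 h before LPS (5 μg/mL), then stimulated 4 h. IL-6 or IL-10 in the medium measured by ELISA (pg/mL). Where used, SR144528 (1 μM) added 15 min before agonist. n = 3 independent experiments in duplicate; one-way ANOVA with Tukey test.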

[11] = target: T1, Cannabinoid receptor 2; experiment: Agonist activity at human CB2 receptor expressed in CHO-K1 cells assessed as inhibition of froskolin-stimulated cAMP accumulation incubated for 90 mins in presence of EC-21a by HitHunter chemiluminescence based assay; type: functional, cell-based
[12] = system: BV-2; experiment: Antiinflammatory activity in LPS-induced mouse microglial BV-2 cells assessed as decrease in IL-6 release at 1 uM preincubated for 1 hr followed by LPS-stimulation and measured after 4 hrs by ELISA; type: functional, cell-based; conditions: time 5.0 hrs; procedure, shortened: as §5
[13] = target: T1, Cannabinoid receptor 2; experiment: Agonist activity at human CB2 receptor expressed in CHO-K1 cells assessed as inhibition of froskolin-stimulated cAMP accumulation at 50 nM incubated for 90 mins in presence of EC-21a by HitHunter chemiluminescence based assay relative to CP55,940; type: functional, cell-based
[14] = target: T1, Cannabinoid receptor 2; experiment: Agonist activity at human CB2 receptor expressed in CHO-K1 cells assessed as inhibition of froskolin-stimulated cAMP accumulation incubated for 90 mins in presence of SR144528 by HitHunter chemiluminescence based assay; type: functional, cell-based
Procedure, shortened: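 Forskolin (10 μM)-stimulated cAMP HitHunter assay in CHO-K1 hCB2R cells, 90 min at 37 °C. Ligand at 0.1 nM–10 μM given at the same time as a fixed 100 nM SR144528. Data given as % CP55,940; three-parameter fit; 3–6 independent experiments in triplicate.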

[15] = Cytotoxicity against LPS/TNFalpha-induced HMC3 cells assessed as reduction in cell viability at 1 uM pretreated with compound for 1 hr followed by LPS/TNFalpha stimulation and measured after 24 hrs by MTT assay; type: toxicity, cell-based; conditions: human, hmc3, 25 h
Procedure, shortened: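 HMC3 microglial cells exposed to compound at 100 nM, 1 μM and 10 μM; viability read by MTT reduction. n = 3 independent experiments in triplicate; one-way ANOVA with Tukey test.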

[16] = system: Mus musculus; experiment: Antinociceptive activity against oxaliplatin-induced neuropathic pain in po dosed CD-1 albino mouse assessed as decrease in neuropathic pain measured upto 75 min by cold plate assay; type: functional, organism-based; conditions: DDE = dose-dependent effect; procedure, shortened: as §4
[17] = system: HMC3; experiment: Antiinflammatory activity in LPS/TNFalpha-induced HMC3 cells assessed as increase in IL-10 release at 1 uM pretreated with compound for 1 hr followed by LPS/TNFalpha stimulation and measured after 24 hrs by ELISA; type: functional, cell-based; conditions: Homo sapiens, time 25.0 hrs
Procedure, shortened: (§6)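 HMC3 human microglia in high-glucose DMEM with 10% FBS, pretreated 1 h with compound (100 nM–10 μM), then stimulated with LPS (10 μg/mL) plus TNFα (50 ng/mL) for 24 h. IL-6 or IL-10 in the medium measured by ELISA. SR144528 (1 μM) added 15 min before agonist where used; JWH133 served as positive control. n = 3 in duplicate; ANOVA with Tukey test.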

[18] = system: HMC3; experiment: Antiinflammatory activity in LPS/TNFalpha-induced HMC3 cells assessed as decrease in IL-6 release at 1 uM pretreated with compound for 1 hr followed by LPS/TNFalpha stimulation and measured after 24 hrs by ELISA; type: functional, cell-based; conditions: Homo sapiens, time 25.0 hrs; procedure, shortened: as §6
[19] = target: T1, Cannabinoid receptor 2; experiment: Agonist activity at human CB2 receptor expressed in CHO-k1 cells assessed as inhibition of froskolin-stimulated cAMP accumulation at 5 nM incubated for 90 mins in presence of EC-21a by HitHunter chemiluminescence based assay relative to CP55,940; type: functional, cell-based

T1 sequence (P34972 whole entry): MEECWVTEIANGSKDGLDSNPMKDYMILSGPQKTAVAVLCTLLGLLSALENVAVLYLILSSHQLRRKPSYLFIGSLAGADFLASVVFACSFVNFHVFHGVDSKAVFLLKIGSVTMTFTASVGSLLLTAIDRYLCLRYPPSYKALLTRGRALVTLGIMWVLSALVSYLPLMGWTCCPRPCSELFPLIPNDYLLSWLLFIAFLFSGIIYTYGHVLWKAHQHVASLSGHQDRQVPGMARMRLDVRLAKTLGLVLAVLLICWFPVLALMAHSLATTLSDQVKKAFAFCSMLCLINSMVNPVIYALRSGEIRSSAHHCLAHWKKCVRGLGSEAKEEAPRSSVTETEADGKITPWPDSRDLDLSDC
T2 sequence (P21554 whole entry): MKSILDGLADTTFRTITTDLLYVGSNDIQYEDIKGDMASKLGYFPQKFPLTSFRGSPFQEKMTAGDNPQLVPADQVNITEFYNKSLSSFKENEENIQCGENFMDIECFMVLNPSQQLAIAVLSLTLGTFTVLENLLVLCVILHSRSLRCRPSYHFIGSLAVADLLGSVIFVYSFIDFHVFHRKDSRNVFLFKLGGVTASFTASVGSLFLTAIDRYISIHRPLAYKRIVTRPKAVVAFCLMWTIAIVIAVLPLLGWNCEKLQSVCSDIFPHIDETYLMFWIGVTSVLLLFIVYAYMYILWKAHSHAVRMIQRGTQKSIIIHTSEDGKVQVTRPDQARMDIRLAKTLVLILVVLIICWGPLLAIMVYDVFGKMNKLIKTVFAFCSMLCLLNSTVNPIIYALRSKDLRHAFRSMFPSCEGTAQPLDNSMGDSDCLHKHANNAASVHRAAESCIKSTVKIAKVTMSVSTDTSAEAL

SMILES | Emin ([1]; filed as agonist) | EC50 [2] | Ki [3] | EC50 [4] | Emin ([5]; filed as agonist) | Emax [6] | Ki [8] | Emax ([7]; filed as agonist) | also measured
Cc1c(Br)cn(Cc2ccc(F)cc2)c(=O)c1NC(=O)C1CCCCCC1 | 130% | > 10000 nM | > 10000 nM | > 10000 nM | 103% | 2.5% | 19 nM | – | Emax [7]: 1.4%
CCCCCCC(C)(C)c1ccc([C@@H]2C[C@H](O)CC[C@H]2CCCO)c(O)c1 | – | – | – | – | – | – | – | – | Emin [1]: 0%; Emin [5]: 0%
Cc1c(Br)cn(CCCc2cn(CCCCCn3c(C)c(Br)cc(C(=O)NC4CCCCCC4)c3=O)nn2)c(=O)c1NC(=O)C1CCCCCC1 | 40% | 73 nM | > 10000 nM | > 10000 nM | 89% | – | 1.4 nM | – | Activity [9]: 100%; Activity [10]: Active; EC50 [11]: 2.2 nM; Activity [12]: Active; EC50 [13]: 8 nM; EC50 [14]: 61 nM; Emax ([6]; filed as agonist): 52%; Activity [15]: Non-Toxic; Activity [16]: Dde; Emax [7]: 30%; Activity [17]: Active; Activity [18]: Active
Cc1c(Br)cn(Cc2cn(CCCCCn3c(C)c(Br)cc(C(=O)NC4CCCCCC4)c3=O)nn2)c(=O)c1NC(=O)C1CCCCCC1 | – | > 10000 nM | – | > 10000 nM | – | 22% | – | 41% | –
Cc1c(Br)cn(Cc2cn(CCCn3c(C)c(Br)cc(C(=O)NC4CCCCCC4)c3=O)nn2)c(=O)c1NC(=O)C1CCCCCC1 | – | > 10000 nM | – | 560 nM | – | 21% | – | 53% | –
Cc1c(Br)cn(CCCc2cn(CCCn3c(C)c(Br)cc(C(=O)NC4CCCCCC4)c3=O)nn2)c(=O)c1NC(=O)C1CCCCCC1 | – | > 10000 nM | – | > 10000 nM | – | 21% | – | 46% | –
Cc1c(Br)cc(C(=O)NC2CCCCCC2)c(=O)n1Cc1ccc(F)cc1 | – | 20 nM | 0.79 nM | 63 nM | – | – | 7 nM | 45% | Emin [1]: 13%; Emin [5]: 29%; Emax ([6]; filed as agonist): 76%
Cc1nc(OCCCCCn2cc(CCCn3cc(Br)c(C)c(NC(=O)C4CCCCCC4)c3=O)nn2)c(C(=O)NC2CCCCCC2)cc1Br | 52% | 8 nM | > 10000 nM | > 10000 nM | 95% | 38% | 1.9 nM | 43% | Emax [11]: 20%; Emax [13]: 38%; Emax [14]: 39%; Emax [19]: 29%

Reference: ChEMBL document CHEMBL5143741, “Design, Synthesis, and Biological Activity of New CB2 Receptor Ligands: from Orthosteric and Allosteric Modulators to Dualsteric/Bitopic Ligands” (J Med Chem, 2022)
